Experimental data as given in ChEMBL document CHEMBL2417431, “Synthesis and evaluation of hetero- and homodimers of ribosome-targeting antibiotics: antimicrobial activity, in vitro inhibition of translation, and drug resistance” (J Med Chem, 2013).
In brackets after ≈: the same amount, converted by molar mass.

What was measured:
[1] = test system: Bacillus cereus; assay: Antibacterial activity against Bacillus cereus ATCC 11778 by double-dilution technique; assay type: functional
Outline: (§1)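 MIC measured against each bacterial strain using a double-dilution series of each compound. Every determination was run in duplicate or triplicate.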

[2] = test system: Listeria monocytogenes; assay: Antibacterial activity against Listeria monocytogenes ATCC 19115 by double-dilution technique; assay type: functional
Outline: (§2)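 Double-dilution series of each compound against each strain, reported as MIC. Runs done in duplicate or triplicate.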

[3] = test system: Bacillus subtilis; assay: Antibacterial activity against Bacillus subtilis 168 harboring AAC(6')/APH(2'')-pRB374 by double-dilution technique; assay type: functional
[4] = test system: Bacillus subtilis; assay: Antibacterial activity against Bacillus subtilis 168 by double-dilution technique; assay type: functional; outline: as §2
[5] = test system: Streptococcus pyogenes; assay: Antibacterial activity against Streptococcus pyogenes Serotype M12 MGAS9429 by double-dilution technique; assay type: functional; outline: as §1
[6] = test system: Escherichia coli; assay: Inhibition of protein synthesis in Escherichia coli S30 extracts after 90 mins by coupled transcription/translation assay; assay type: functional; conditions: 1.5 h
Outline: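 E. coli extract coupled transcription/translation with luciferase reporter. Reactions with varying compound concentrations ran 90 min at 37 °C, were chilled on ice, then diluted in Tris-phosphate pH 7.8 buffer containing DTT, glycerol, Triton X-100 and BSA. Luminescence was read immediately after adding luciferase reagent. IC50 came from concentration-response fits of at least two independent experiments.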

[7] = test system: Staphylococcus epidermidis; assay: Antibacterial activity against biofilm negative Staphylococcus epidermidis ATCC 12228 by double-dilution technique; assay type: functional; outline: as §1
[8] = test system: Bacillus anthracis; assay: Antibacterial activity against Bacillus anthracis 34F2 Sterne by double-dilution technique; assay type: functional; outline: as §2
[9] = test system: Haemophilus influenzae; assay: Antibacterial activity against Haemophilus influenzae ATCC 51907 by double-dilution technique; assay type: functional; outline: as §1
[10] = test system: Escherichia coli; assay: Antibacterial activity against Escherichia coli MC1061 by double-dilution technique; assay type: functional; outline: as §2
[11] = test system: Staphylococcus aureus; assay: Antibacterial activity against Staphylococcus aureus ATCC 29213 by double-dilution technique; assay type: functional; outline: as §2
[12] = test system: Staphylococcus aureus; assay: Antibacterial activity against Staphylococcus aureus expressing NorA by double-dilution technique; assay type: functional; outline: as §2
[13] = test system: Mycolicibacterium smegmatis; assay: Antibacterial activity against Mycobacterium smegmatis str. MC2 155 by double-dilution technique; assay type: functional
[14] = Drug metabolism assessed as enhanced intracellular survival protein (unknown origin)-mediated conversion at 100 uM by micro plate reader analysis relative to tobramycin; assay type: ADME
Outline: (§3)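 Ellman assay: CoASH release coupled to DTNB (2 mM), read at 412 nm every 30 s for 1 h at 25 °C. Compound at 100 μM. Conditions by enzyme: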

[15] = Drug metabolism assessed as aminoglycoside 2'-N-acetyltransferase Ic (unknown origin)-mediated conversion at 100 uM by micro plate reader analysis relative to tobramycin; assay type: ADME; outline: as §3
[16] = Drug metabolism assessed as aminoglycoside 3-N-acetyltransferase AAC(3)-IV (unknown origin)-mediated conversion at 100 uM by micro plate reader analysis relative to tobramycin; assay type: ADME; outline: as §3

| Compound | MIC [1] [µg/mL] | MIC [2] [µg/mL] | MIC [3] [µg/mL] | MIC [4] [µg/mL] | MIC [5] [µg/mL] | IC50 [6] [µM] | MIC [7] [µg/mL] | MIC [8] [µg/mL] | MIC [9] [µg/mL] | MIC [10] [µg/mL] | MIC [11] [µg/mL] | MIC [12] [µg/mL] | MIC [13] [µg/mL] | fold change (FC) [14] | fold change (FC) [15] | fold change (FC) [16] |
| --- | --- | --- | --- | --- | --- | --- | --- | --- | --- | --- | --- | --- | --- | --- | --- | --- |
| CCC[C@@H]1C[C@@H](C(=O)N[C@H]([C@H]2O[C@H](SC)[C@H](O)[C@@H](O)[C@H]2O)[C@@H](C)SCCOCCSSCCOCCSCC(=O)N[C@@H](CO)[C@H](O)c2ccc([N+](=O)[O-])cc2)N(C)C1 | 2.3 (≈ 2.51 µM) | 4.7 (≈ 5.14 µM) | > 150 | 2.3 (≈ 2.51 µM) | > 128 | 18.3 | 2 (≈ 2.19 µM) | < 0.3 | 150 (≈ 164 µM) | 4.7 (≈ 5.14 µM) | 0.6 (≈ 0.656 µM) | < 0.3 | 18.8 (≈ 20.5 µM) | – | – | – |
| CCC[C@@H]1C[C@@H](C(=O)N[C@H]([C@H]2O[C@H](SC)[C@H](O)[C@@H](O)[C@H]2O)[C@@H](C)SCCOCCSCC(=O)N[C@H](CO)[C@H](O)c2ccc([N+](=O)[O-])cc2)N(C)C1 | 18.8 (≈ 24.1 µM) | 75 (≈ 96.3 µM) | > 150 | 18.8 (≈ 24.1 µM) | > 128 | 14.7 | 4 (≈ 5.13 µM) | 2.3 (≈ 2.95 µM) | 75 (≈ 96.3 µM) | 9.4 (≈ 12.1 µM) | 18.8 (≈ 24.1 µM) | 18.8 (≈ 24.1 µM) | > 150 | – | – | – |
| NC[C@H]1O[C@H](O[C@H]2[C@H](O)[C@@H](O[C@@H]3O[C@H](CSCCOCCSSCCOCCSCC(=O)N[C@H](CO)[C@H](O)c4ccc([N+](=O)[O-])cc4)[C@@H](O)[C@H](N)[C@H]3O)[C@H](N)C[C@@H]2N)[C@H](N)C[C@@H]1O | 150 (≈ 154 µM) | 18.8 (≈ 19.3 µM) | 150 (≈ 154 µM) | 4.7 (≈ 4.81 µM) | 16 (≈ 16.4 µM) | 1 | 16 (≈ 16.4 µM) | 75 (≈ 76.8 µM) | 37.5 (≈ 38.4 µM) | 4.7 (≈ 4.81 µM) | 150 (≈ 154 µM) | 9.4 (≈ 9.63 µM) | 4.7 (≈ 4.81 µM) | 2.6 | 1.6 | 1.4 |
| NC[C@H]1O[C@H](O[C@H]2[C@H](O)[C@@H](O[C@@H]3O[C@H](CSCCOCCSCC(=O)N[C@H](CO)[C@H](O)c4ccc([N+](=O)[O-])cc4)[C@@H](O)[C@H](N)[C@H]3O)[C@H](N)C[C@@H]2N)[C@H](N)C[C@@H]1O | > 150 | > 150 | > 150 | 150 (≈ 179 µM) | 8 (≈ 9.52 µM) | 1.49 | 8 (≈ 9.52 µM) | > 150 | 150 (≈ 179 µM) | > 150 | > 150 | > 150 | 18.8 (≈ 22.4 µM) | 2.9 | 2 | 1.8 |
| O=C(CSCCOCCSSCCOCCSCC(=O)N[C@H](CO)[C@H](O)c1ccc([N+](=O)[O-])cc1)N[C@H](CO)[C@H](O)c1ccc([N+](=O)[O-])cc1 | 75 (≈ 96.3 µM) | 9.4 (≈ 12.1 µM) | > 150 | 150 (≈ 193 µM) | > 128 | 25.6 | > 64 | 75 (≈ 96.3 µM) | 150 (≈ 193 µM) | 18.8 (≈ 24.1 µM) | 0.6 (≈ 0.77 µM) | > 150 | > 150 | – | – | – |
| O=C(CSCCOCCSCC(=O)N[C@H](CO)[C@H](O)c1ccc([N+](=O)[O-])cc1)N[C@H](CO)[C@H](O)c1ccc([N+](=O)[O-])cc1 | > 150 | > 150 | > 150 | > 150 | > 128 | 32.9 | > 64 | > 150 | > 150 | > 150 | > 150 | > 150 | > 150 | – | – | – |
| NC[C@H]1O[C@H](O[C@H]2[C@H](O)[C@@H](O[C@@H]3O[C@H](CSCCOCCSSCCOCCSC[C@H]4O[C@@H](O[C@@H]5[C@@H](O)[C@H](O[C@H]6O[C@H](CN)[C@@H](O)C[C@H]6N)[C@@H](N)C[C@H]5N)[C@H](O)[C@@H](N)[C@@H]4O)[C@@H](O)[C@H](N)[C@H]3O)[C@H](N)C[C@@H]2N)[C@H](N)C[C@@H]1O | 75 (≈ 63.9 µM) | 37.5 (≈ 32 µM) | 37.5 (≈ 32 µM) | 0.6 (≈ 0.511 µM) | 64 (≈ 54.5 µM) | 0.27 | 16 (≈ 13.6 µM) | 37.5 (≈ 32 µM) | 9.4 (≈ 8.01 µM) | 18.8 (≈ 16 µM) | 37.5 (≈ 32 µM) | 9.4 (≈ 8.01 µM) | 2.3 (≈ 1.96 µM) | 4.1 | 2.4 | 2 |
